High-throughput results as filed in PubChem.
TMEM16A act – mouse TMEM16A channel activation, primary screen; B-score at 10 µM; 340,000 tested, 0.3% active; HEK293 TMEM16A/YFP-H148Q/I152L, iodide quench fluorescence; hits give low values; AID 623877;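 active = fluorescence-ratio B-score plate-corrected deviation score at least 3 library SD below zero, with starting fluorescence score within 5 deviations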;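 also: channel opened by trigger with iodide after compound preincubation; score built on the fluorescence ratio of max minus min over baseline; more negative score means more quench and so TMEM16A activation or potentiation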
TAAR1 antag – antagonists of human TAAR1; inhibition, % at 3 µM; CHO RD-HGA16 TAAR1, Fluo-8 calcium fluorescence, antagonist; 360,000 tested, 1.5% active;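 active = inhibition above a per-plate cutoff, the mean inhibition of test compounds on that plate plus 3 SD, cut at about 49% in these data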;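 also: 0% = DMSO plus EC80 beta-PEA response and 100% = DMSO alone without agonist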
Target sequence (Q96RJ0 whole entry, looked up): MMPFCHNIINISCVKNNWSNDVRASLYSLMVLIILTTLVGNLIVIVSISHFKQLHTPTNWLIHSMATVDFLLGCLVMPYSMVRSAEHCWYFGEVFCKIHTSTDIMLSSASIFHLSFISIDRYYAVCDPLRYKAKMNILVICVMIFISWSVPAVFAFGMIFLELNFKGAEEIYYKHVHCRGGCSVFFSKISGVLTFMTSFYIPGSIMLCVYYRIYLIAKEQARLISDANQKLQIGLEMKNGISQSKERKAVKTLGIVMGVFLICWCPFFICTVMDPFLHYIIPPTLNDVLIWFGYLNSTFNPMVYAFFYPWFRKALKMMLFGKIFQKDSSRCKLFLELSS
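Test system – hTAAR1-expressing CHO RD-HGA16 cells, Gα16-coupled · Reagent – β-PEA at EC80 concentration, post-compound challenge · Compound dosing – 3 µM, single point · Timing – 140 s kinetic read after compound, 140 s after agonist · Detection – Fluo-8 intracellular calcium dye fluorescence, real-time kinetic reads · Control set – DMSO and EC80 PEA controls · Repeats – n of 1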
CRFR2-BP ag – CRF-BP/CRF-R2 complex agonism | HEK293 CRF-R2/CRF-BP, calcium dye fluorescence (FLIPR); percent of saturating CRF peptide response | activation, % at 13.2 µM | 350,000 tested, 0.46% active;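 active = activation of at least 50%, plus an integration ratio under a set limit after plate pattern correction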;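 also: plate controls were neutral control wells without compound for no effect and CRF at EC100 for full effect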
CRFR2-BP antag – antagonists of CRF-binding protein/CRF-R2 receptor complex. HEK293 CRF-R2/CRF-BP, CRF-induced calcium fluorescence. inhibition, % at 11.8 µM. 350,000 tested, 0.59% active. AID 588475;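 active = inhibition of the ligand-induced calcium signal above about 50% at the single tested concentration, limit read from the data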
TMEM16A inh – blocks the mouse calcium-activated chloride channel TMEM16A; Q8BHY3; HEK293 TMEM16A/YFP iodide influx fluorescence, ionomycin; normalized B-score (activity score, 25-100; higher = stronger inhibition) at 10 µM; 310,000 tested, 1.2% active;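 active = ratio plate-corrected score three or more library SD toward inhibition, starting fluorescence score within five deviations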;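 also: score derived from kinetic fluorescence span divided by baseline fluorescence per well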
TAAR1 agonist – agonists of human TAAR1. Q96RJ0. CHO RD-HGA16 TAAR1, Fluo-8 calcium fluorescence; vehicle wells 0%, saturating PEA agonist 100%. activation, % at 3 µM. 360,000 tested, 0.99% active. AID 624467;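 active = activation above the mean activation of all test compounds in the run plus 3 SD, cut at about 38% in these data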
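Test system: RD-HGA16 (CHO) cells co-expressing Gα16 and hTAAR1; dosing: one-point dosing at 3 µM (nominal); timing: 17-24 h seeding, 75 min 37 °C dye, 30 min RT; signal: kinetic Fluo-8 calcium fluorescence; read-out basis: % activation relative to PEA EC100 response; controls: DMSO and PEA EC100; replicates: n 1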
Active calls of the source: *; i = inactive; . = not tested or not shown. Sampled rows, rich in hits. Any-hit rate of the full collection: about 3.9%.

SMILES	TMEM16A act	TAAR1 antag	CRFR2-BP ag	CRFR2-BP antag	TMEM16A inh	TAAR1 agonist
CCCOc1ccc(/C(O)=C2/C(=O)C(=O)N(c3ccccn3)C2c2ccc(OC)cc2)cc1C (stereo not given)	i	16	-2	-12	i	28
COc1ccc(NC(=O)N(C)C[C@H]2Oc3c(NC(=O)Nc4ccc5c(c4)OCO5)cccc3C(=O)N([C@H](C)CO)C[C@@H]2C)cc1	i	49*	5	-7	.	22
CCCCCC(=O)Nc1ccc(S(=O)(=O)Nc2nccc(C)n2)cc1	i	-15	-1	-1	i	10
O=C(Cc1ccc(Br)cc1)N1CCOCC1	i	1	7	15	i	0
Cc1[nH]nc2c1-c1nc3ccccc3nc1C(C)(C)C2	i	-4	1	-31	25*	6
O=C(Nc1ccccc1N1CCOCC1)c1ccccc1NS(=O)(=O)c1ccc(F)cc1	i	-5	-6	-6	i	9
CS(=O)(=O)Nc1nc2n(n1)C(c1ccccc1)CC(c1ccccc1)N2 (stereo not given)	i	-36	-2	106*	i	4
O=S1(=O)C[C@@H](N2CCN(CC3CC3)CC2)[C@H](COCc2ccccc2)N1	.	-14	.	.	.	4
O=C(/C=C/c1ccc(O)c(O)c1)OCCc1ccccc1	i	17	-1	-15	100*	13
O=C(Cc1ccccc1)Nc1ccc(N2CCCC2)cc1	i	-1	-1	4	i	1
CC(NC(=O)Nc1ccc([N+](=O)[O-])cc1)C(c1cccs1)N1CCCC1 (stereo not given)	i	-2	2	10	i	48*
Fc1cc(Br)ccc1Nc1nc2ccccc2n2nnnc12	i	3	1	-30	i	-1
O=C(CCN1CCCCC1=O)NC1CCCN(Cc2ccc(Cl)cc2)C1 (stereo not given)	i	-21	0	89*	i	6
C/C(=N\Nc1ncc(Cl)cc1Cl)c1ccccn1	-7.8*	.	26	-20	.	.
Cc1cc(C)cc(OCC(=O)N2N=C(C(F)(F)F)CC2(O)C(C)(C)C)c1 (stereo not given)	i	19	4	9	100*	12
CCNc1ccc(S(=O)(=O)N2CCOCC2)cc1NCC(=O)Nc1cccc(Br)c1	.	53*	-1	-3	.	13
Cc1ccc([C@@H]2CC(=O)[C@@H]3CN(S(=O)(=O)c4ccc(C)cc4)[C@H](c4ccccc4)C[C@@H]3N2S(=O)(=O)c2ccc(C)cc2)cc1	.	-16	.	.	.	3
COc1ccc(NC(=S)NNC(=S)Nc2cccc(C(F)(F)F)c2)cc1	-6.7*	8	-1	-15	i	0
O=C(NC1CCCCC1)c1cc(-c2cccs2)on1	i	-10	0	3	i	40*
COCCCNc1nc(-c2ccc(Cl)cc2)nc2ccccc12	i	17	0	-11	25*	-1
Cc1cccc(C2(c3cccc(C)c3)CC2C(=O)Nc2ccc([N+](=O)[O-])cc2O)c1 (stereo not given)	i	58*	0	21	100*	3
CCN(CC)C(=O)CNC(=O)c1nn(-c2ccc(OC)c(Cl)c2)c(=O)c2ccccc12	i	14	-2	3	i	5
CCOC(=O)C1CCN(C(=O)c2ccc3c(c2)NC(=O)/C(=C/c2ccccc2)S3)CC1	-50*	14	2	1	i	-2
O=C(NCc1cccc(Cl)c1)c1cccc(S(=O)(=O)N2CCCC2)c1	i	1	87*	-52	.	0
CCc1ccc(-c2nc(CN3CCC(C(=O)N4CCN(c5ccccc5)CC4)CC3)c(C)o2)cc1	i	-3	313*	-359	i	28
SMILES	TMEM16A act	TAAR1 antag	CRFR2-BP ag	CRFR2-BP antag	TMEM16A inh	TAAR1 agonist
C/C(=N\Nc1ccc([N+](=O)[O-])cc1)c1cccc(N)c1	i	17	3	-20	i	18
CN(c1ccc(C(=O)NCCc2ccccc2)cc1)S(C)(=O)=O	i	-3	0	16	i	40*
CCOc1ccc(-n2cc(C(=O)c3cc(Cl)ccc3O)cc(C#N)c2=O)cc1	i	7	13	23	25*	10
CC(=O)Nc1ccc(C(=O)Nc2ccc3c(c2)OCO3)cc1	i	12	-2	17	i	2
N#CC1=C(N)Oc2cc(N)ccc2C1c1ccsc1 (stereo not given)	i	9	0	21	i	1
COc1ccc(N2C(c3ccsc3)=Cc3cc4c(cc3C2c2c[nH]c3ccccc23)OCO4)cc1 (stereo not given)	.	7	.	.	.	0
CCCNC(=O)Cn1c(=O)oc2cc(S(=O)(=O)N3CC(C)CC(C)C3)ccc21 (stereo not given)	-41*	-26	0	7	i	15
CCOc1cc(/C=C(/C#N)C(=O)Nc2ccc(O)cc2)cc(Br)c1O	i	3	96*	-81	i	19
NS(=O)(=O)c1ccc(CCNC(=O)c2cccc(S(=O)(=O)N3CCc4ccccc43)c2)cc1	.	16	0	10	.	4
CC(=O)Oc1ccc(Cn2c(C)c(C(=O)NCc3ccc4c(c3)OCCO4)sc2=O)cc1	.	28	.	.	.	12
NCCc1ccn[nH]1	i	-10	-2	-4	i	40*
C=CCC1(CC=C)CCCN1C(=O)c1cc(COc2cncc(Cl)c2)on1	i	25	.	.	25*	0
CC1Cc2ccccc2N1S(=O)(=O)c1cccc(C(=O)NCCCO)c1 (stereo not given)	i	9	-2	9	i	0
Cc1oc(C(C)(C)C)cc1C(=O)N1CCN(C(c2ccccc2)c2ccccc2)CC1	i	-36	0	31	i	-2
COc1ccc(-c2cccc(C3CC=CC4C3C(=O)N(Cc3ccccc3)C4c3ccc(C(F)(F)F)cc3)c2)cc1 (stereo not given)	i	12	3	-1	i	0
O=C(Nc1ccc(N2CCOCC2)cc1)C1(c2ccc(Cl)cc2)CCC1	i	27	13	-13	i	44*
Cc1ccnc(NC(=O)Nc2ccc3c(c2)N(C)C(=O)CS3)c1	i	19	-2	-34	i	14
O=C(NCc1cc(C(F)(F)F)ccc1Cl)c1cccc2c1C(=O)c1ccc(N3CCCCC3)cc1S2(=O)=O	i	36	53*	-27	.	9
Cc1cc(N)ccc1NC(=O)CN1CCOCC1	i	-17	0	-4	i	2
CCOC(=O)C1=C(C)NC2=C(C(=O)CCC2)C1c1cccs1 (stereo not given)	i	6	-7	-2	i	7
Cc1ccc(S(=O)(=O)N(C)CC(=O)NCCCc2ccccc2)cc1	i	-20	61*	-46	i	3
COc1ccc(OC)c(S(=O)(=O)N2CCC(C(=O)NC3CCCCCC3)CC2)c1	i	-18	-2	-10	i	0
